Measured values taken from ChEMBL document CHEMBL1765057, “Pyrazolo[4,3-d]pyrimidine bioisostere of roscovitine: evaluation of a novel selective inhibitor of cyclin-dependent kinases with antiproliferative activity” (J Med Chem, 2011).

Tested on: HL-60
Assay: Cytotoxicity against human HL60 cells after 72 hrs by fluoroskan ascent microplate reader analysis
Assay type: functional, cell-based
Details: HL-60, 72 h
In short: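 Cells were grown in DMEM with 10% FCS and 4 mM glutamine at 37 °C under CO2, then plated at densities suited to each line. Compounds were added as 3-fold dilutions in triplicate for 72 h.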

With CC[C@H](CO)Nc1nc(NCc2ccccc2)c2[nH]nc(C(C)C)c2n1 the IC50 was 7.1 µM.
